# Screening results from PubChem.
# NR2E3 ag-1 – activates human photoreceptor nuclear receptor NR2E3; 0.12% of 320,000 active; AID 2300; inhibition of corepressor binding, % at 4.78 µM; GST-NR2E3/biotin-RetCOR TR-FRET, 1536-well;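 active = percent inhibition above the cutoff of mean plus 3 SD of all tested compounds, set per screening campaign, cut at about 20% in these data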
# Target sequence (Q9Y5X4 whole entry, looked up): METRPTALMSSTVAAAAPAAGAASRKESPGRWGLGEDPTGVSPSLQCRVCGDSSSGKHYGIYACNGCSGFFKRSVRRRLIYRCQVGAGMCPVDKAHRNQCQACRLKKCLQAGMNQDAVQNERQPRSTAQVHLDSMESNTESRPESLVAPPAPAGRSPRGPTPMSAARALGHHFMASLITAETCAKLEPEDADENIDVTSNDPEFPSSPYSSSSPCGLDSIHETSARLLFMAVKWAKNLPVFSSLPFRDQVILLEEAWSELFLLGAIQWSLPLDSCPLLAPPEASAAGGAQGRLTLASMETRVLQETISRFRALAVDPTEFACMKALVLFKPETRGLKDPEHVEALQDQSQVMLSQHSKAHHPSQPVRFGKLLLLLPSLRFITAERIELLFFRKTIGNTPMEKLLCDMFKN
#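 System: GST-tagged NR2E3 plus biotinylated RetCOR corepressor; Amount: 1.35 nM GST-tagged NR2E3 final; Dosing: single nominal compound dose of 4.8 µM; Schedule: 5 h incubation at 4 °C; Technique: TR-FRET with europium anti-GST and streptavidin-D2, 340 nm excitation; Controls: biotin wells as high control, 0.6% DMSO wells as low control.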
# NadD block – inhibitors of Staphylococcus aureus NadD | purified NadD enzyme, colorimetric absorbance read-out | inhibition, % at 20 µM | 0.78% of 360,000 active | AID 602399; in the data active = inhibition above about 26%
# MsrA inh – bovine MsrA inhibition | 0.75% of 360,000 active | inhibition, % at 15.5 µM | purified bovine MsrA, absorbance read-out
# GalR3 antagonist – blocks the human galanin receptor 3; O60755; HEK293 GalR3-CNG cAMP membrane potential fluorescence; galR3 body fused to GalR1 C-terminus; inhibition, % at 3 µM; 0.44% of 360,000 active; AID 651719;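 active = inhibition above the screen-wide average plus 3 SD, cut at about 13% in these data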;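 note: forskolin and galanin both at EC90 stimulate the cells; cAMP rise reported by CNG channel membrane potential dye signal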
# NR2E3 ag-2 – human photoreceptor-specific nuclear receptor agonism | Q9Y5X4 | inhibition of corepressor binding, % at 3.98 µM | 0.35% of 360,000 active | CHO-S Gal4-NCOR/VP16-NR2E3 two-hybrid, luciferase;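 active = inhibition above the mean of all tested compounds plus 3 SD, cut at about 70% in these data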;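 note: higher means lower luciferase signal from less NR2E3 corepressor binding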
# bovine MsrA act – activates bovine MsrA enzyme; purified bovine MsrA, absorbance read-out; activation, % at 10.6 µM; AID 602163; 0.3% of 360,000 active; in the data active = activation above about 7.5%
# MsrA activ conf – confirmation of bovine methionine sulfoxide reductase A activators | shares compounds with bovine MsrA act | purified bovine MsrA, absorbance read-out | activation, % at 10.6 µM | 12% of 1,000 active | AID 602270; in the data active = activation above about 4%;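 note: enzyme coupled to thioredoxin and thioredoxin reductase with NADPH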
# NR2E3 ag confirm – NR2E3 agonism confirmed in two-hybrid assay; CHO-S mammalian two-hybrid NR2E3-NCOR, luciferase luminescence; 51% of 2,300 active; inhibition, % at 3.98 µM; shares compounds with NR2E3 ag-2; AID 624378;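 active = average inhibition above a cutoff equal to the mean inhibition of all tested compounds plus one SD, cut at about 70% in these data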
# GAL4-VP16 luc – counter-screen for NR2E3 agonists: GAL4-VP16 reporter inhibitors | shares compounds with NR2E3 ag-2 | CHO-S GAL4-VP16 luciferase reporter, luminescence | inhibition, % at 3.98 µM | 29% of 2,300 active | AID 624379;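 active = mean inhibition above a cutoff equal to the average over all tested compounds plus one standard deviation, cut at about 70% in these data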;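 note: luciferase from a UAS reporter driven by GAL4-VP16 transactivation; higher means less reporter light so more repression of VP16 activity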
# MsrA inh confirm – confirmation of bovine MsrA inhibitors; inhibition, % at 15.5 µM; 41% of 2,300 active; shares compounds with MsrA inh; purified bovine MsrA, absorbance read-out;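 note: coupled to thioredoxin reductase with NADPH and selenocystamine and DMSO as substrate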
# Numbers stand for hits; . = inactive; / = no result given. Compounds with a hit are over-represented: about 2.5% of the library has one in this group of screens. Cut-off read from the data, not from the text of the source, unless noted: active = inhibition above about 4.5%; inactive = the rest.
SMILES,NR2E3 ag-1,NadD block,MsrA inh,GalR3 antagonist,NR2E3 ag-2,bovine MsrA act,MsrA activ conf,NR2E3 ag confirm,GAL4-VP16 luc,others
O=C1c2ccccc2C(=O)c2cc(S(=O)(=O)Nc3ccccc3)ccc21,.,.,29,.,.,10.0,5.8,/,/,MsrA inh confirm=31
COc1ccc(NC(=O)c2ccc(-c3ccc(C(C)=O)cc3)o2)cn1,.,.,.,.,.,.,/,/,/,
CN(C)c1ccc(C=c2c3ccccc3n3c2cc(-c2ccccc2)[n+]3C)cc1,/,.,.,.,80,9.8,.,93,.,
CC(=O)Nc1ccc(SCC(=O)c2cc(C)n(Cc3cccs3)c2C)cc1,.,.,.,.,.,.,/,.,.,
Cc1ccc(S(=O)(=O)Nc2cccc3cccnc23)cc1,.,.,.,.,97,11,.,.,.,
O=C1C(Cl)=C(Nc2ccc3cn[nH]c3c2)C(=O)c2ccccc21,.,.,17,.,.,26,15,/,/,MsrA inh confirm=10
CC(C)C[C@@H](CN1CCCC1CN1C(=S)NC[C@@H]1Cc1ccc(O)cc1)N1C[C@H](Cc2ccccc2)N(CCc2ccccc2)C1=S (stereo partly specified),/,.,.,.,.,.,/,/,/,
CN(C)NC1=CC(=[N+]2CCCC2)CC(C)(C)C1,.,.,.,.,.,.,/,/,/,
CNc1nc(NCCOc2ccccc2)c2sccc2n1,/,.,/,/,.,.,/,/,/,
COc1ccc(NC(=O)CC2SC(=NCC3CCCO3)NC2=O)c([N+](=O)[O-])c1 (stereo unspecified),.,.,.,.,.,.,/,/,/,
Cn1c(SCc2cccc(C(F)(F)F)c2)nnc1-c1ccco1,.,.,.,.,.,.,/,/,/,
NC1=C(Cl)C(=O)c2ccc(S(N)(=O)=O)cc2C1=O,/,.,.,.,72,24,14,.,.,
Cn1c(N=Nc2ccccc2)nc2ccccc21,.,.,.,.,.,7.7,.,/,/,
Cc1n[nH]c(=O)nc1NC1CCCCC1,.,.,.,.,.,.,/,/,/,
COC1=CC(=O)c2c(ccc3ncnc(N)c23)C1=O,/,.,.,.,102,35,30,101,101,
CCCC(=O)N1CCN(c2ccc(NC(=O)c3cc4ccccc4o3)cc2Cl)CC1,.,.,.,.,.,.,/,.,.,
COc1cc(C=c2c3ccccc3n3c2cc(-c2ccccc2)[n+]3C)cc(OC)c1OC,/,.,12,.,.,18,9.9,/,/,MsrA inh confirm=.
O=C(c1ccccc1)c1coc2c1C(=O)c1ccccc1C2=O,.,.,19,.,.,8.2,16,/,/,MsrA inh confirm=26
CCn1cc(C(=O)N2CCN(c3ccc(OC)cc3)CC2)c2cc(OC)c(OC)cc2c1=O,.,.,.,.,.,.,/,/,/,
CCOC(=O)c1c2c(n(-c3ccc(OC)cc3)c1C)C(=O)C(=O)c1ccccc1-2,/,.,/,/,.,7.7,6.2,.,.,
CC(=O)N1CC(C)Sc2ccc(S(=O)(=O)NCc3ccc(Cl)cc3)cc21 (stereo unspecified),.,.,.,.,.,.,/,.,.,
O=C1C(=O)c2cccnc2-c2ncccc21,/,40,.,.,72,95,76,89,.,
COc1ccccc1NS(=O)(=O)c1ccc(N/N=C/C=C/c2ccccc2[N+](=O)[O-])c([N+](=O)[O-])c1,.,.,.,.,.,.,/,/,/,
Cc1cc(C)c2c(-n3cccc3)c(C(=O)NNS(=O)(=O)c3ccc(Br)cc3)sc2n1,.,.,.,.,.,8.5,.,/,/,
COc1ccc(CNC(=O)c2c(C)oc3c2C(=O)c2ccccc2C3=O)cc1,.,.,7.6,.,.,7.9,8.0,98,.,MsrA inh confirm=9.0
COC1=CC(=O)c2nc(Cl)ccc2C1=O,/,.,.,.,.,12,7.5,.,.,
CSc1ccc(/C=C2\CCn3c2nc2cc(C(=O)O)ccc2c3=O)cc1,.,.,5.0,.,.,10,.,/,/,MsrA inh confirm=4.8
O=C(NNC(=S)NC(=O)c1ccccc1[N+](=O)[O-])c1ccccc1[N+](=O)[O-],.,.,.,.,.,.,/,/,/,
